# Assay results reported in ChEMBL document CHEMBL3244045, “2-cyano-1,3-dicarbonyl compounds with antiallergic activity” (1977).
# Assays:
# Assay type in all cases: functional
# Rattus norvegicus [1] = assay: Antiallergic activity in sc dosed Wistar rat assessed as time between compound administration and ovalbumin challenge to give maximum activity by passive cutaneous anaphylaxis assay
# Rattus norvegicus [2] = assay: Antiallergic activity in sc dosed Wistar rat assessed as inhibition of ovalbumin-mediated passive cutaneous anaphylaxis by measuring wheal formation at Tmax
# How it was run: (§1)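 Rat PCA: serum with heat-labile homocytotropic antibody raised in rats to crystallized ovalbumin, Bordetella pertussis vaccine adjuvant; PCA per Ovary–Bier method as modified by Goose and Blair. Test agents as sodium salts, dissolved in pH 7.2 buffer or suspended in 1% methylcellulose by solubility. ED50 from inhibition/log dose line, 95% confidence limits, slope and animal numbers given.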
# Rattus norvegicus [3] = assay: Antiallergic activity in po dosed Wistar rat assessed as inhibition of ovalbumin-mediated passive cutaneous anaphylaxis by measuring wheal formation administered 15 to 20 mins prior to ovalbumin challenge; how it was run: as §1
Compound,Time (Rattus norvegicus [1]),ED50 (Rattus norvegicus [2]),ED50 (Rattus norvegicus [3])
N#C[C-]1C(=O)c2ccccc2C1=O.[Na+],10 min,85.3 µmol/kg,
Cc1cccc2c1C(=O)[C-](C#N)C2=O.[Na+] (stereo not given),10 min,74 µmol/kg,
Cc1ccc2c(c1)C(=O)[C-](C#N)C2=O.[Na+] (stereo not given),10 min,44.1 µmol/kg,
Cc1cc2c(cc1C)C(=O)[C-](C#N)C2=O.[Na+],10 min,16.3 µmol/kg,
CCc1cc2c(cc1CC)C(=O)[C-](C#N)C2=O.[Na+],20 min,10.9 µmol/kg,60 µmol/kg
N#C[C-]1C(=O)c2cc3ccccc3cc2C1=O.[Na+],10 min,13.8 µmol/kg,
COc1cccc2c1C(=O)[C-](C#N)C2=O.[Na+] (stereo not given),10 min,90.2 µmol/kg,
N#C[C-]1C(=O)c2ccc(Cl)cc2C1=O.[Na+] (stereo not given),10 min,59.7 µmol/kg,
N#C[C-]1C(=O)c2cccnc2C1=O.[Na+] (stereo not given),10 min,90.6 µmol/kg,
N#C[C-]1C(=O)c2ccncc2C1=O.[Na+] (stereo not given),10 min,120 µmol/kg,
N#Cc1c([O-])c2ccccc2oc1=O.[Na+],10 min,39.1 µmol/kg,
Cc1ccc2oc(=O)c(C#N)c([O-])c2c1.[Na+],10 min,497 µmol/kg,
Cc1ccc2c([O-])c(C#N)c(=O)oc2c1.[Na+],10 min,52.4 µmol/kg,
Cc1cccc2c([O-])c(C#N)c(=O)oc12.[Na+],10 min,32.8 µmol/kg,
CCc1ccc2c([O-])c(C#N)c(=O)oc2c1.[Na+],10 min,23.8 µmol/kg,
Cc1cc2oc(=O)c(C#N)c([O-])c2cc1C.[Na+],10 min,15.2 µmol/kg,
CCc1cc2c([O-])c(C#N)c(=O)oc2cc1C.[Na+],10 min,10.1 µmol/kg,
CCc1cc2oc(=O)c(C#N)c([O-])c2cc1CC.[Na+],10 min,7.6 µmol/kg,60 µmol/kg
N#Cc1c([O-])c2cc3c(cc2oc1=O)CCCC3.[Na+],10 min,16.4 µmol/kg,
Cc1ccc2c([O-])c(C#N)c(=O)oc2c1C.[Na+],10 min,26.2 µmol/kg,
N#Cc1c([O-])c2cc3ccccc3cc2oc1=O.[Na+],10 min,211 µmol/kg,
COc1ccc2oc(=O)c(C#N)c([O-])c2c1.[Na+],10 min,28.2 µmol/kg,
CCOc1ccc2c([O-])c(C#N)c(=O)oc2c1.[Na+],10 min,15.1 µmol/kg,
O=C([O-])c1cc(=O)c2c(OCC(O)COc3cccc4oc(C(=O)[O-])cc(=O)c34)cccc2o1.[Na+].[Na+] [CROMOLYN SODIUM],10 min,13.1 µmol/kg,
